# Runt-CBFb FRET: inhibitors of human RUNX1 Runt domain binding to CBFb | Q01196+Q13951 | Cerulean-Runt/Venus-CBFb FRET ratio 530/480, 1 h | inhibition, % at 20 µM | actives 0.46% (n = 220,000);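 active = inhibition over about 50% at 20 µM in the single-dose screen, limit read from the data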
#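 Buffer or medium: Tris pH 7.5 buffer with BSA. Assay system: Cerulean-labeled Runt domain protein. Amount: each fluorescent fusion protein 100 nM. Read-out basis: loss of energy transfer signal. Incubation: 1 h compound exposure, room temperature. Probe or stimulus: Venus-CBFb binding partner, 100 nM. Detection: FRET, excitation 422 nm, emission at 530 and 480 nm.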
# RanGTP-Imp inh: inhibitors of RanGTP-importin-beta interaction, primary screen, biochemical, FRET, CFP-Ran, YFP-importin-beta, homogeneous | cell-free CFP-Ran/YFP-importin-beta FRET ratio | actives 1.1% (n = 300,000) | inhibition, % (no concentration beside the values);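 active = more than half of the replicate wells show a fall in the fluorescence ratio signal beyond about 16%, limit read from the data, passing the limit was not always enough; inconclusive = exactly half of the replicate wells pass the set limit; inactive = fewer than half of replicates pass the limit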
# MEX-5 binding: C. elegans MEX-5 TCR-2 RNA binding activity; Q9XUB2; MEX-5/FITC-TCR2 RNA binding, fluorescence polarization; hits give low values; activity score (negative = inhibition of binding), % at 10 µM; actives 0.38% (n = 300,000); AID 1832;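 active = inhibition past about -25% in most replicates, and total fluorescence under double the plate's negative control median, limit read from the data; inconclusive = replicates evenly split on the limit, or fluorescence at least double controls; inactive = too little inhibition in most replicates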
# Target sequence (Q9XUB2 whole entry, looked up): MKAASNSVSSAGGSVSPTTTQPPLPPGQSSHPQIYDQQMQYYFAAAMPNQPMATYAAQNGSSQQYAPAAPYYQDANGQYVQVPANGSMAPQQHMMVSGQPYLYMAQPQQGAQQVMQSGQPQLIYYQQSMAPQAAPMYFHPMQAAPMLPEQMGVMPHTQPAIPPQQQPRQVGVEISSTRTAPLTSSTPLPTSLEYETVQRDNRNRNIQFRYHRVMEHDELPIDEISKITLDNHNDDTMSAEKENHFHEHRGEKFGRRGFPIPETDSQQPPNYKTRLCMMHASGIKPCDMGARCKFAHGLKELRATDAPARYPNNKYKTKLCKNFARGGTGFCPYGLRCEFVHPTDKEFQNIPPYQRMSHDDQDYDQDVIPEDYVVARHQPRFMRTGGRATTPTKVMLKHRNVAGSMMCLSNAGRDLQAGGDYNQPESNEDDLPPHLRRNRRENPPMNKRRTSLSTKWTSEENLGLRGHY
# Runt-SMMHC FRET: inhibitors of human RUNX1 Runt domain binding to CBFb-SMMHC. Q01196+Q13951. Cerulean-Runt/Venus-CBFb-SMMHC FRET ratio 530/480, 1 h. inhibition, % at 20 µM. actives 0.74% (n = 220,000);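 active = mean inhibition across duplicate retests at 20 µM reaching about 50%, limit read from the data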;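 also: inhibitors lower the FRET ratio by blocking Runt binding to CBFb-SMMHC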
# EBV gp42 block: inhibitors of Epstein-Barr virus glycoprotein 42; Q1HVG2; Fluorescence polarization binding assay, mP read-out; actives 0.42% (n = 220,000); inhibition, % (tested at 21.74 µM)
# PKD1 inh: blocks activity of human protein kinase D1. PKD1 kinase fluorescence polarization assay. inhibition, % (no concentration beside the values). actives 0.056% (n = 200,000). AID 797
# A number is an active result; n = inactive; u = inconclusive; x = not tested or not shown; + = active, no number. Shown are actives, neighbours in structure and some others; about 2% of the full set was active somewhere. Rule as the data show it, unless noted: active = inhibition above about 50%; inactive = the rest.
SMILES,Runt-CBFb FRET,RanGTP-Imp inh,MEX-5 binding,Runt-SMMHC FRET,EBV gp42 block,PKD1 inh
CCSc1nnc(NC(=O)CSc2nccn2-c2cc(C)cc(C)c2)s1,n,26,n,n,n,n
COc1cc(/C=N/NC2=NC(C)(C)Cc3ccccc32)cc(OC)c1OC,n,n,n,n,n,n
O=C(NNC(=O)c1sccc1-n1cccc1)c1cccc(Cl)c1,n,x,n,n,67,n
C/C(=N\Nc1ccc(Cl)c(C(=O)O)c1)c1ccc[nH]1,n,n,-38,n,n,x
COc1ccc2c3c([nH]c2c1)C1CC2C(CC(O)C(OC)C2C(=O)O)CN1CC3 (stereo not drawn),n,28,-35,n,n,x
O=C(COC(=O)/C=C/C(=O)N1CCN(c2ccccc2)CC1)NC(c1ccccc1)c1ccccc1,n,n,n,n,n,n
CCOC(=O)C1=C(CSc2nc3c(cc2C#N)CN(C)CC3)OC(N)=C(C#N)C1c1ccccc1 (stereo not drawn),n,32,n,104,n,n
Cn1c(=O)c2c(nc(CN3CCN(C(=O)c4ccco4)CC3)n2CC(=O)C(C)(C)C)n(C)c1=O,x,n,n,x,x,x
Cc1ccc(S(=O)(=O)N(CC(=O)Nc2ccccc2)C(=O)N2CCN(C)CC2)cc1,x,n,n,x,x,x
Cn1cccc1C1C=C(c2ccc(C(C)(C)C)cc2)Nc2ncnn21 (stereo not drawn),x,u,n,x,x,x
CC1CC(C)CN(S(=O)(=O)c2ccc3c(c2)CCN3C(=O)C2CC2)C1 (stereo not drawn),x,n,n,x,x,x
CC1CCc2c(sc(NC(=O)/C=C/c3cccs3)c2C(=O)O)C1 (stereo not drawn),x,n,n,x,x,x
COCCCn1c(CCC(=O)O)ccc1-c1cccs1,n,54.6,n,125.5,n,n
CCCNC(=O)c1c(N)n(-c2cccc(OC)c2)c2nc3ccccc3nc12,62,80,n,n,n,n
CCOc1cc(C=C2C(=O)c3ccccc3C2=O)ccc1OCC(=O)Nc1ccc(C)cc1,n,n,-36,n,88,n
N#C/C(=C(/O)c1ccco1)c1nc2ccccc2s1,n,n,n,n,n,n
COc1cccc(NS(=O)(=O)c2ccc3c(c2)C2C=CCC2C(c2ccc(C(=O)O)cc2)N3)c1 (stereo not drawn),n,n,-66,n,n,n
CCOC(=O)C1C(=O)CC(C)(O)C(C(=O)OCC)C1c1ccc([N+](=O)[O-])cc1 (stereo not drawn),n,n,n,n,n,x
O=[N+]([O-])c1cc(CN2CCOCC2)c2cccnc2c1O,n,x,x,n,87,n
N=c1c(S(=O)(=O)c2ccccc2)cc2c(=O)n3ccccc3nc2n1C1CCCC1,x,144,n,x,x,x
COCCn1c(SCC(=O)Nc2ccc(OC)cc2OC)nc2ccccc2c1=O,x,21,n,x,x,x
CC(C)(C)c1ccc(C2=CC(c3ccccc3F)n3ncnc3N2)cc1 (stereo not drawn),x,25,n,x,x,x
N=c1c(C(=O)NCc2ccccc2)cc2c(=O)n3ccccc3nc2n1Cc1ccco1,n,77.9,n,x,n,n
COCCCNC(=O)CN1C(=O)c2ccccc2C1=O,n,n,n,n,n,n
O=c1[nH]c(Nc2ccccc2)cc2cc(Br)ccc12,x,83.0,n,x,x,x
SMILES,Runt-CBFb FRET,RanGTP-Imp inh,MEX-5 binding,Runt-SMMHC FRET,EBV gp42 block,PKD1 inh
O=C1c2ccccc2C(=O)N1CC(O)COc1ccccc1Cl (stereo not drawn),x,n,n,x,x,x
CCOc1ccc(N=Nc2c(=O)[nH]n3c(=O)c4c([nH]c23)CCCC4)cc1,n,n,u,n,n,n
CCOC(=O)c1oc2cc(OCC(=O)OC)ccc2c(=O)c1-c1ccc(OC)c(OC)c1,n,n,n,n,51,x
Cc1ccc2sc(NNC(=O)c3cc(=O)c4ccccc4o3)nc2c1C,n,n,-64,n,n,n
CS(=O)(=O)Cc1cccc(C(=O)NN(c2ccccc2)c2ccccc2)c1,x,n,n,x,x,x
Cc1ccc(S(=O)(=O)Nc2nc3ccccc3nc2Nc2cccc(S(=O)(=O)N3CCCC3)c2)cc1,n,30,n,90,56,n
CCc1nn2c(=O)cc(COc3ccc(/C=C4\C(=N)N5N=C(C)SC5=NC4=O)cc3)nc2s1,x,n,n,n,73,n
CCN(CC)c1ccc2cc(NC(=O)CCC(=O)O)c(=O)oc2c1,n,136,-68,63,74,n
Cn1c(-c2ccc3c(c2)OCO3)cc(=O)c2ccccc21,n,n,n,n,n,n
CCCCNC(=O)C(C#N)c1nc2ccccc2nc1N1CCCC1 (stereo not drawn),n,34,n,67,n,n
Cc1ccc(S(=O)(=O)/C(C#N)=C/c2c(N3CCC(C(N)=O)CC3)nc3c(C)cccn3c2=O)cc1,n,n,n,n,n,n
Cc1cc(C)c2c(=O)[nH]c(SCC(=O)Nc3ccc(N(C)C)cc3)nc2n1,n,n,n,n,n,n
Cc1ccc(S(=O)(=O)N2CCOCC2)cc1NC(=O)COC(=O)Cc1ccsc1,n,n,n,n,n,n
COc1cc(C(=O)NC(c2ccccc2)c2ccccc2)cc(OC)c1C,x,n,-46.8,x,x,x
CCCCNc1c2c3c(cccc3n(C)c1=O)C(=O)c1ccccc1-2,n,n,u,n,183,n
O=C(/C=C/c1ccco1)NC(=S)Nc1ccc(C(=O)O)cc1,x,n,-32,x,x,x
O=C(NNS(=O)(=O)c1ccc([N+](=O)[O-])cc1)C(=O)Nc1cccc(C(=O)O)c1,x,n,-74.9,x,x,x
CC1CCN(c2nc3ccccc3nc2C(C#N)C(=O)NC2CCCCC2)CC1 (stereo not drawn),n,50,-29,n,x,x
CCN(CC)c1ccc(-c2nn3c(-c4cccnc4)nnc3s2)cc1,n,n,n,80,n,n
O=C(c1coc(=O)c(Br)c1)N1CCC(C(O)(c2ccccc2)c2ccccc2)CC1,n,n,n,n,n,x
OCCCNC(=S)Nc1ccc2nc(-c3ccccn3)c(-c3ccccn3)nc2c1,n,36,n,n,n,n
Cc1ccc(NC(=S)N=Nc2c(O)[nH]c3ccccc23)cc1,n,n,n,n,n,n
CN1C(=O)N(C)c2ccc(Br)c3cccc1c23,x,n,n,x,x,x
CC(CNC(=O)c1ccc(C#N)cc1)NC(=O)c1ccc(C#N)cc1 (stereo not drawn),x,n,n,x,x,x
CC(C)C(=O)Nc1sc2c(c1C(N)=O)CCN(Cc1ccccc1)C2,x,133.7,n,x,x,x
CCn1c(SCc2ccccc2)nc2c1c(=O)[nH]c(=O)n2C,x,n,n,x,x,x
COc1cc(NC(=O)CN(C)CCOc2ccccc2)c(C)cc1[N+](=O)[O-],x,n,n,x,x,x
O=C1C2CC=CCC2C(=O)N1c1ncn[nH]1 (stereo not drawn),n,39,n,n,n,n
O=C(C#Cc1ccccc1)c1ccco1,x,n,n,x,x,x
CC(=O)C(/C=N/c1ncc(C(F)(F)F)cc1Cl)=C(\C)O,n,22,n,n,n,n

# Bioassay records from PubChem.
